A selection: hits, their analogues and other compounds. The true share with any hit is near 4.5%.
MrgX1 ag – activates human MrgX1 receptor signaling; Q96LB2; MrgX1-HEK293 cells, Fluo-4 calcium fluorescence, agonist mode; active compounds read high; B-score at 10 µM; actives 0.44% (n = 310,000);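 active = calcium response B-score plate-corrected fluorescence ratio at least 3 library SD, with starting fluorescence B-score inside 5 SD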
Target sequence (Q96LB2 whole entry, looked up): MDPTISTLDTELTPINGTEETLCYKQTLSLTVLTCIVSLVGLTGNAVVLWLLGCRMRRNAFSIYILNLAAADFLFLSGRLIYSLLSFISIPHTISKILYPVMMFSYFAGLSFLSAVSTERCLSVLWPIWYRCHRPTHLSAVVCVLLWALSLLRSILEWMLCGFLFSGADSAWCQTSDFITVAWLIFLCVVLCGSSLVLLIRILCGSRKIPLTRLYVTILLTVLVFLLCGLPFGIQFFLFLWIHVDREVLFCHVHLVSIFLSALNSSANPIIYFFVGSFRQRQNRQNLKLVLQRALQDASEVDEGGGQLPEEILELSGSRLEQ
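Assay system: MrgX1-expressing HEK293 cells / Amount: fifteen thousand cells per well / Doses: test compound in the initial addition of three / Timing: cells plated overnight, dye loaded 0.5 h 37 °C, 0.5 h room temperature / Technique: kinetic calcium dye fluorescence, Fluo-4 NW / Control set: positive and negative controls per plate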
MrgX1 PAM – human MrgX1 positive allosteric modulation, primary screen | MrgX1-HEK293, Fluo-4 calcium flux, FDSS; active compounds read high | B-score at 10 µM | actives 0.63% (n = 310,000);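 active = plate-corrected calcium response at least 3 library SD above typical, normal starting fluorescence, not activating the receptor alone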;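 also: compound read alongside a low EC10 to EC30 dose of BAM8-22 agonist; peak minus trough fluorescence over baseline measured at the second addition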
RGS4 inh – human RGS4 inhibition; P49798; HEK293 M3R/RGS4 inducible, Fluo-4 calcium flux; active compounds read high; triggered by carbachol at its EC20; B-score at 10 µM; actives 0.45% (n = 310,000);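 active = B-score, a plate-corrected calcium signal, over three deviations above library mean, with baseline fluorescence within five deviations of library mean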;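 also: RGS4 expression induced by doxycycline in cells with stable M3 receptor; B-score is computed from the integrated fluorescence ratio over baseline after carbachol; higher B-score means a larger calcium signal and so more RGS4 inhibition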
Target sequence (P49798 whole entry, looked up): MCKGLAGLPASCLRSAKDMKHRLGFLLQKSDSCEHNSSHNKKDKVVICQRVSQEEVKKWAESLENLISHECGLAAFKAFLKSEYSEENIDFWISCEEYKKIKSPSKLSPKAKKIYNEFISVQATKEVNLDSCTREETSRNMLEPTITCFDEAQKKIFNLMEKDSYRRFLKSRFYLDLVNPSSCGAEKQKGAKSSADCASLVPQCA
MrgX1 antag – human MrgX1 receptor antagonism, primary screen; MRGX1-HEK293 calcium flux, Fluo-4, BAM8-22 antagonism; active compounds read low; Q96LB2; actives 1.3% (n = 310,000); B-score at 10 µM;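 active = calcium-response B-score plate-corrected more than 3 library SD below zero, starting fluorescence within 5 deviations, no agonist response on first addition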;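 also: peak minus trough fluorescence over baseline after final BAM8-22 challenge near maximal dose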
PHOSPHO1 block – inhibitors of human PHOSPHO1 phosphatase; Q8TCT1; inhibition, % at 13.3 µM; AID 1565; actives 1.1% (n = 290,000); recombinant PHOSPHO1, absorbance phosphatase assay; in the data active = inhibition above about 60%
RGS4 act – RGS4 potentiation or activation; HEK293 M3R/inducible RGS4, carbachol calcium flux Fluo4; active compounds read low; actives 0.92% (n = 310,000); B-score at 10 µM; AID 463111;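 active = B-score of the integrated calcium signal more than 4 SD below the library mean, with starting fluorescence not abnormally high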;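 also: negative B-score means reduced calcium response which marks RGS4 activation or potentiation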
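System: HEK293 FlpIn-TREx cells, stable M3R, doxycycline-inducible RGS4. Timing: overnight RGS4 induction, 30 min dye load 37 °C, 20 min compound RT. Also added: carbachol, ECmax concentration. Measured by: Fluo4 fluorescence kinetic imaging of calcium. Evaluation: integrated calcium ratio converted to B score.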
Numbers stand for hits; - = inactive; . = no result given.

SMILES | MrgX1 ag | MrgX1 PAM | RGS4 inh | MrgX1 antag | PHOSPHO1 block | RGS4 act
CCN(CC)CCNC(=O)c1ccc(NC(=O)c2ccccc2-c2ccc(C(F)(F)F)cc2)cc1 | - | - | - | - | - | -9.49
N#CC1=C(N)SC(N)=C(C#N)C1c1c(Cl)cccc1Cl | 42 | - | - | - | 82 | -
Cc1ccc(Nc2ccc(S(=O)(=O)N3CCOCC3)cc2[N+](=O)[O-])cc1C | - | - | - | -9.2 | - | -
CCc1cccc(NS(=O)(=O)c2ccc3c(c2)oc(=O)n3C)c1 | - | - | - | - | 67.5 | -
CCC(=O)Nc1ccccc1C(=O)OCC(=O)c1ccccc1 | - | - | - | - | - | -
O=C1C2CC=CCC2C(=O)N1c1ccc(NCCc2ccc(O)cc2)c([N+](=O)[O-])c1 (stereo not drawn) | - | - | - | -5.2 | - | -
COc1ccc([C@@H]2CC=C(C(=O)O)[C@H](c3ccc(Cl)cc3)N2S(=O)(=O)c2ccc(C)cc2)cc1OC | - | - | . | - | . | .
Cc1cccc(NC(=O)CSc2nnc(CNC(=O)c3cccs3)o2)c1C | - | - | - | - | - | -
COc1ccc(CNC(=O)c2sc3nc4c(c(C(F)(F)F)c3c2N)CCC4)cc1 | - | - | - | - | - | -
COc1ccc2nc(NC(=O)C3=NN(c4ccccc4)C(=O)CC3)sc2c1 | - | - | - | -5.6 | - | -
COc1ccccc1C(=O)COC(=O)c1cc([N+](=O)[O-])ccc1N1CCOCC1 | - | - | - | - | . | -
O=S1(=O)N=C(Nc2nncs2)c2ccccc21 | - | - | - | - | 97 | -
COc1ccc(OCCn2cc(/C=N/NC(=O)c3ccncc3)c3ccccc32)cc1 | - | 7.2 | - | - | - | -
Cc1nn(CCc2n[nH]c(=S)n2-c2ccc(F)c(Cl)c2)c(C)c1[N+](=O)[O-] | - | - | - | - | - | -
N#CC1=C(N)SC(N)=C(C#N)C1c1cccc(Oc2ccccc2)c1 | - | - | - | -6.5 | - | -
COc1cccc(OCCCCN2CCCCC2)c1 | - | - | - | - | - | -
C=C(C)CN1CCN(c2ccc(N3C(=O)CCCC3=O)cc2[N+](=O)[O-])CC1 | - | - | - | - | - | -
COc1ccc(OC)c(C(=O)N2CCCC(Nc3ccc(F)cc3)C2)c1 (stereo not drawn) | - | - | - | - | - | -
CC1CCN(S(=O)(=O)c2ccc(N/N=C(/C#N)C(N)=O)cc2)CC1 | - | - | - | - | 77 | -
CCOC(=O)c1ccc(NC(=S)NCCc2ccc(F)cc2)cc1 | - | - | - | - | - | -
Cc1cc(C)n(Cc2n[nH]c(=S)n2Cc2ccccc2)n1 | - | - | - | - | 90 | -
CC(C)(C)c1nc(Sc2ccc([N+](=O)[O-])cn2)n[nH]1 | - | - | - | - | - | -
Cc1ccccc1CN1C(=O)CS/C1=N/N=C/c1ccco1 | - | 7.2 | - | - | - | -
C(=N\Nc1nc(-c2ccccc2)cs1)/c1ccco1 | - | - | - | -6.7 | - | -
O=C(COc1ccccc1C(=O)c1cnn(-c2ccccc2)c1)Nc1ccc2ccccc2c1 | - | - | - | - | - | -
SMILES | MrgX1 ag | MrgX1 PAM | RGS4 inh | MrgX1 antag | PHOSPHO1 block | RGS4 act
Cc1[nH]n(-c2ccccc2)c(=O)c1/C=N/Nc1nncc(-c2ccccc2)n1 | - | - | - | - | 67 | -
Cc1cc(C)nc(SCC(=O)NN)n1 | - | - | - | - | - | -
CC(C)(C)c1ccc(-c2nc(C=O)c3ccccn23)cc1 | - | - | - | - | - | -
O=C(O)CCSCC(=O)c1ccc2c(c1)OCCO2 | - | - | - | - | 77.7 | -
CN(Cc1cnn(-c2ccccc2)c1)C(=O)C1CCC(=O)N(C2CC2)C1 (stereo not drawn) | - | - | - | - | - | -
Cc1cccc(N2CCN(C(=O)c3cn(C)c(=O)c4c3c3ccccc3n4C)CC2)c1C | - | 9.5 | - | - | - | -
COc1ccc(CNC(=O)CN(C(=O)c2snc(C(N)=O)c2N)c2ccc(OC)c(OC)c2)cc1 | - | - | - | - | - | -
O=C(NN1C(=O)c2ccccc2NC1c1ccoc1)c1ccc([N+](=O)[O-])cc1 (stereo not drawn) | - | - | - | -4.6 | - | -
O=[N+]([O-])c1ccc(N2CCN(c3ccccc3O)CC2)cc1 | - | - | - | - | - | -
CN(C)CCCn1c(SCC(=O)Nc2nc(-c3cccc(Br)c3)cs2)nc2ccccc2c1=O | - | - | - | - | - | -
CC(=O)Nc1nc(C)c(-c2csc(Nc3cccc([N+](=O)[O-])c3)n2)s1 | - | - | - | - | - | -
N#CC1=C(N)SC(N)=C(C#N)C1CCc1ccccc1 | - | - | - | -5.1 | - | -
COc1ccc(CN2CCc3c([nH]c4ccccc34)C2)c(OC)c1C | - | - | - | - | - | -
C/C(=N\N(Cc1ccccc1)c1ccccc1)c1cccnc1 | - | - | - | - | - | -
COc1ccc(C(=O)/C=C/c2cc(OC)c(O)c(OC)c2)c(F)c1 | 30.5 | - | - | - | - | -
C=CCn1c(=O)/c(=C2/SC(C)=C(C)N2CC)s/c1=C1/C(=O)N(CC)C(=S)N1c1ccccc1 | - | - | - | - | 100.3 | -
C#CCOCCOCCOCCNc1nc(N2CCN(C(=O)CCCCCCCCCCNC(=O)[C@H](CCCCN)n3cc(CCO)nn3)CC2)nc(N2CCN(C(=O)CCCCCCCCCCNC(=O)[C@H](CCCN=C(N)N)n3cc(C[C@@H](C)CC)nn3)CC2)n1 | 153 | - | . | - | . | .
CCOc1cc(/C=N/NC(=O)CN2CCOCC2)ccc1OCc1ccccc1 | - | - | - | - | - | -
Cc1cc(C)c(S(=O)(=O)NNC(=O)C2CCN(Cc3ccccc3)CC2)c(C)c1 | - | - | - | - | - | -
O=C1CCCc2oc3c(cc(NS(=O)(=O)c4ccc5c6c(cccc46)C(=O)N5)c4ccccc43)c21 | - | 7 | - | - | - | -
Cc1ccc(NC(=O)CN2c3cccc4cccc(c34)S2(=O)=O)cc1S(=O)(=O)N1CCOCC1 | - | - | - | - | - | -
CCOC(=O)c1c(C)[nH]c(C(=O)COC(=O)c2oc3ccccc3c2C)c1C | - | - | - | - | - | -
COc1ccc(CN(CCC(c2ccc(F)cc2)C2CCOC(C)(C)C2)C(=O)c2ccco2)cc1 (stereo not drawn) | - | - | - | - | - | -8.17
O=S(=O)(NCc1csc(-c2cccnc2)n1)c1ccc(Br)cc1 | - | - | - | - | 80 | -
COc1ccccc1NC(=O)NCCN1CCCCC1 | - | - | - | - | - | -
CSCCC(=O)N1CCCC(N(C)CCc2ccccc2)C1 (stereo not drawn) | - | - | - | - | - | -
Cn1c(SCC(=O)NCc2cccs2)nnc1-c1ccncc1 | - | - | - | - | 68.8 | -
COC(=O)c1ccc(CSc2nnc3n(Cc4ccccc4OC)c(=O)c4ccccc4n23)o1 | - | - | - | - | 73 | -

High-throughput results: PubChem BioAssay, several laboratories
